Compound activity from PubChem BioAssay.
HKDC1 inh: blocks human hexokinase HKDC1 activity. Q2TB90. recombinant HKDC1, G6PDH/diaphorase resazurin coupled fluorescence. actives 0.16% (n = 340,000). AID 493160. inhibition, % at 20 µM;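 active = inhibition above about 35% when tested at 20 µM, limit read from the data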;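 also: plate controls were DMSO wells with enzyme for no effect and DMSO wells lacking enzyme for full effect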
Target sequence (Q2TB90 whole entry, looked up): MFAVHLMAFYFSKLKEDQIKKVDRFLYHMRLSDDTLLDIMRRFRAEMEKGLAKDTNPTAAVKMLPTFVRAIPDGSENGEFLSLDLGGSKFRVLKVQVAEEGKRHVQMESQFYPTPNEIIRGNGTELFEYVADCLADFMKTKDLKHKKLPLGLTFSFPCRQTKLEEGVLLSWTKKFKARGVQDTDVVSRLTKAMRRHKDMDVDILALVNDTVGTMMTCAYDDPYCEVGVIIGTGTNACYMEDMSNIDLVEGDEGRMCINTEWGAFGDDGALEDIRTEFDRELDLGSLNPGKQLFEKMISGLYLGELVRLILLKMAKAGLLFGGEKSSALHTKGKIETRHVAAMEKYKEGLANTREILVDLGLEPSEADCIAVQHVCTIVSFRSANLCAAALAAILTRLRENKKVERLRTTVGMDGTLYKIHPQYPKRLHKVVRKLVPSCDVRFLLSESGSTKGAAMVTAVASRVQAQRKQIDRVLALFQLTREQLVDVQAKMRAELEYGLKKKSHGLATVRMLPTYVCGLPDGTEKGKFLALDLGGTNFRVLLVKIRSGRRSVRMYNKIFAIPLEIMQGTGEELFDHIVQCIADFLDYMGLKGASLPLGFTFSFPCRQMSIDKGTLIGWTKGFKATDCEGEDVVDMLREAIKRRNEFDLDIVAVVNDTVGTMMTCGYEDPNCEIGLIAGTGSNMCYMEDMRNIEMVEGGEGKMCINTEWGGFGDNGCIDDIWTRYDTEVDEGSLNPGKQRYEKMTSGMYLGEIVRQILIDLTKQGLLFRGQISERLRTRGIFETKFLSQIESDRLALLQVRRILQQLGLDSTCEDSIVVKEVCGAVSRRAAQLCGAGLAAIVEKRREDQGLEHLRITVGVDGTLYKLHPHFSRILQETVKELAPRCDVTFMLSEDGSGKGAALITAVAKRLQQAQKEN
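Assay system: in-house recombinant HK5 (HKDC1) enzyme. Input: HKDC1 at 5 µg/mL. Medium: Tris pH 8.0 buffer with MgCl2, Tween-20, BSA, BME. Dosing: single 20 µM dose. Schedule: 90 min reaction incubation at room temperature, dark. Signal: resazurin-to-resorufin fluorescence via G6PDH and diaphorase coupling, 525/613 nm. Controls: DMSO-enzyme wells negative, buffer-substituted wells positive.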
PfG6PD inh: PfG6PD (Plasmodium falciparum) enzyme inhibition. PfGluPho enzyme, NADPH resazurin-diaphorase fluorescence. inhibition, % at 20 µM. actives 0.78% (n = 350,000). AID 504690;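 active = inhibition reaching at least a set limit at 20 µM in the primary screen, cut at about 59% in these data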;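 also: 0% = DMSO wells with substrate and 100% = DMSO wells lacking glucose-6-phosphate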
Diaph act CS: activates diaphorase or chemically reduces, flagging diaphorase assay artifacts; Diaphorase/resazurin coupled assay, resorufin fluorescence, 16 min; stronger effect = higher value; 1 = vehicle wells, 0 = NADH-free wells; activation factor at 20 µM; actives 0.005% (n = 190,000);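 active = diaphorase activity raised at least twofold by the compound at 20 µM; inactive = activation factor below 2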
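Material: Purified diaphorase enzyme from Clostridium kluyveri | Buffer or medium: 50 mM HEPES pH 7.4 with 4.542 mM MgCl2, 0.005% Tween 20 | Times: 16 min enzyme reaction, ambient temperature | Signal: Red resorufin fluorescence at 544/590 nm excitation/emission | Measure: Increased resorufin signal from activators or reducing compounds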
G6PDH counter: inhibits Leuconostoc G6PDH, flagging false hits in G6PDH-based assays; Purified L. mesenteroides G6PDH, diaphorase/resazurin coupled fluorescence, 45 min; inhibition, % at 5 µM; actives 0.12% (n = 200,000); AID 1020; in the data active = inhibition above about 50%
Diaph inh CS: diaphorase inhibition or chemical oxidation counter-screen; diaphorase resazurin-to-resorufin fluorescence, NADH, 16 min; bacterial (C. kluyveri) enzyme, not human; inhibition, % at 20 µM; actives 0.69% (n = 190,000);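 active = primary screen inhibition at 20 µM above a set limit, cut at about 50% in these data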;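 also: plate controls were DMSO with full reaction for no effect and wells lacking NADH for full effect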
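Test system: Clostridium kluyveri diaphorase enzyme / Quantity: diaphorase at 0.14 U/mL in enzyme working solution / Incubation: 16-min room-temperature incubation before reading / Benchmarks: NADH-free wells as positive control, DMSO-only neutral wells / Signal: resorufin fluorescence 544/590 nm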
PfGluPho conf: confirmation of Plasmodium falciparum G6PD inhibitors; shares compounds with PfG6PD inh; recombinant PfGluPho, NADPH-diaphorase-resazurin fluorescence; inhibition, % at 20 µM; actives 34% (n = 2,400);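 active = inhibition of at least 50% at 20 µM in any single replicate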;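 also: 0% = DMSO with substrate and 100% = DMSO lacking glucose-6-phosphate substrate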
Diaph ctr 10uM: counter-screen for P. falciparum G6PD inhibitors: diaphorase inhibitors, oxidizers; shares compounds with PfG6PD inh; diaphorase-coupled resazurin reduction, fluorescence, NADPH 10 uM; actives 39% (n = 820); inhibition, % at 20 µM;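 active = average inhibition reaching 50% or more with the compound at 20 µM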;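 also: resorufin red fluorescence formed as diaphorase reduces resazurin using NADPH; 0% = DMSO with enzyme and 100% = DMSO without enzyme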
Diaph ctr 30uM: diaphorase inhibition or oxidation at 30 uM NADPH | shares compounds with PfG6PD inh | Diaphorase/resazurin coupled assay, resorufin fluorescence | inhibition, % at 20 µM | actives 29% (n = 820);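 active = inhibition averaging 50% or more, tested at 20 µM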;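 also: 0% = DMSO with enzyme and 100% = DMSO wells lacking diaphorase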
Numbers without * were called inactive; x = no result given. Compounds with a hit are over-represented: about 1.2% of the library has one in this group of screens.

SMILES	HKDC1 inh	PfG6PD inh	Diaph act CS	G6PDH counter	Diaph inh CS	PfGluPho conf	others
CC(C)N(Cc1ccccc1)C(=O)CCS(=O)(=O)c1ccc2c(c1)oc(=O)n2C	-6.1	9.2	x	x	x	x
O=C(OCCN1CCOCC1)c1ccc(Cl)cc1Cl	7.3	-4.5	x	x	x	x
COc1ccccc1/C=C/C(=O)Oc1cccc2cccnc12	12.7	-3.9	0.8	15.8	23.2	x
CCOC(=O)C1CCN(C(=O)c2cccnc2Oc2ccccc2)CC1	-3.1	-18.5	x	x	x	x
COc1cccc(-c2c(C(=O)N/N=C/c3ccc(C)o3)nnn2-c2nonc2N)c1	0.1	65.6*	x	x	x	55.8*	Diaph ctr 10uM=26.6;Diaph ctr 30uM=18.9
CCOc1cccc(-c2c(C(=O)N/N=C/c3sccc3C)nnn2-c2nonc2N)c1	5.1	86.7*	x	x	x	31.5
COc1ccc(N2CCN(C(=O)CNC(=O)c3ccc4ccccc4c3)CC2)cc1	-5.0	14.1	x	x	x	x
COc1cccc(NC(=O)C2CC2(c2cccc(OC)c2)c2cccc(OC)c2)c1 (stereo unspecified)	0.6	111.3*	0.9	2.1	14.5	42.8
COc1cc(OC)cc(C(=O)NCC(=O)N2CCN(c3ccc(O)cc3)CC2)c1	1.8	59.8*	x	x	x	42.5
COc1cc(/C=C2\C(=O)N(c3ccc(NC(C)=O)cc3)N=C2c2ccccc2)ccc1O	2.9	-2.6	0.7	-3.0	28.6	x
COc1cc(CNc2ccc3[nH]c(=O)[nH]c3c2)ccc1OCc1ccccc1	9.8	65.4*	x	x	x	49.9*	Diaph ctr 10uM=0.2;Diaph ctr 30uM=1.1
CCn1c(SCC(=O)c2cc(C)n(-c3ccc(C(=O)OC)cc3)c2C)nnc1-c1cccnc1	0.4	90.3*	1	-3.0	2.7	36.9
CN1CC2=Cc3ccccc3OC23Oc2ccccc2C=C3C1	9.8	119.8*	1	7.8	4.8	89.6*	Diaph ctr 10uM=86.1*;Diaph ctr 30uM=75.3*
CC(C(=O)c1ccccc1)n1cnc2ccccc2c1=O (stereo unspecified)	-0.9	0.3	0.9	2.0	11.7	x
CCOC(=O)c1cnc(NCc2ccccc2)nc1C	-0.1	-16.8	0.9	0.0	7.5	x
CC1(OC(=O)CCc2ccccc2)C(=O)C=C2C=C(c3ccc(C#N)cc3)N(c3ccccc3)C=C2C1=O (stereo unspecified)	31.6	71.5*	x	x	x	23.2
CC(=O)N(C1=C(N2CCOCC2)C(=O)c2ccccc2C1=O)c1ccc(C(=O)O)cc1	18.6	50.3	x	x	x	x
COc1ccc(OC)c(/C=N/NC(=O)CNC(=O)c2cccc3ccccc23)c1	-0.6	98.7*	x	x	x	73.9*	Diaph ctr 10uM=63.4*;Diaph ctr 30uM=61.7*
Cc1ccc(/C=C/C(=O)Nc2ccc(Oc3ccccc3)cc2)o1	2.8	60.8*	0.7	-8.0	25.4	25.9
CC(C)n1ncc2c(C(=O)N3CCN(S(=O)(=O)c4cccc(F)c4)CC3)cc(C3CC3)nc21	x	-8.4	x	x	x	x
CN1CCN(C(=O)c2sc(=S)n(-c3ccccc3)c2N)CC1	-5.4	82.3*	0.8	-9.1	15.9	83.4*	Diaph ctr 10uM=19.2;Diaph ctr 30uM=-7.3
Cc1nnc(NC(=O)C(C)Sc2nnc(-c3ccco3)n2C(C)C)s1 (stereo unspecified)	-0.1	-11.0	x	x	x	x
O=C(Nc1ccc(N2CCOCC2)c(S(=O)(=O)Nc2ccc(Cl)cc2)c1)c1cnccn1	-7.0	73.4*	x	x	x	18.4
Cn1c(CC(=O)NNC(=O)c2ccccc2[N+](=O)[O-])nc2ccccc21	4.3	-1.1	x	x	x	x
COc1cc(/C=C/c2ccc3cccc(O)c3n2)cc(Cl)c1OC	-1.6	72.8*	x	x	x	-2.0
O=C(COC(=O)Cc1c(F)cccc1Cl)NC(=O)Nc1ccccc1F	-1.8	-9.3	x	x	x	x
O=C(Nc1ccc2oc(=O)ccc2c1)c1cc2ccccc2o1	-3.0	38.3	0.9	6.0	7.5	x
CC(=O)Nc1ccc(NC(=O)C(C)OC(=O)CCCN=C2NS(=O)(=O)c3ccccc32)cc1 (stereo unspecified)	-3.1	-14.4	x	x	x	x
COc1ccc(CN(C)S(=O)(=O)c2nnc(NC(=O)c3ccc(C)cc3)s2)cc1OC	1.0	87.8*	x	x	x	70.2*	Diaph ctr 10uM=39.3;Diaph ctr 30uM=27.2
